For orientation: Papp B→A means the apparent permeability from the basolateral to the apical side of a cell layer. The term MIC90 denotes an inhibitory concentration at the 90% level, which refers to growth in some studies and to a panel of isolates in others. Usually MIC stands for the least concentration at which growth counts as inhibited. What is called logD is the decadic logarithm of the distribution of all forms, ionised or not, between an organic phase and buffer at a given pH. A word on the Papp A→B: it is the apparent permeability from the apical to the basolateral side of a cell layer. In general, IC50 refers to the concentration that inhibits the measured activity by half. In general, bioavailability refers to the share of a dose that reaches the circulation, judged against a reference dose that is usually intravenous. The term fraction unbound denotes free concentration divided by total concentration.

A short description of series [1]: Apparent permeability from basolateral to apical side in human Caco2 cells. The series is classed as ADME, cell-based. The following applies: Caco-2. (In general: Caco-2 cells form a polarised layer with tight junctions and transporters.)
For series [2], the system named is Mycobacterium tuberculosis. Put plainly: Antimycobacterial activity against Mycobacterium tuberculosis clinical isolates after 2 to 4 weeks by BACTEC 460 radiometric assay. The series is classed as functional.
The test system of series [3] is Mycobacterium tuberculosis. Kind of series: Antimycobacterial activity against wild-type Mycobacterium tuberculosis H37Rv ATCC 27294 after 16 to 18 days by BACTEC 7H12B microdilution method. The series is classed as functional. On the technique in general: Broth dilution looks for growth in wells or tubes with falling amounts of substance.
Series [4] in a line: Octanol-sodium phosphate buffer partition coefficient, log D of the compound at 10 mM at pH 7.4 by shake-flask method. It is filed as physicochemical.
Series [5] is described as follows: Apparent permeability from apical to basolateral side in human Caco2 cells. It is filed as ADME, cell-based. The settings on record: Caco-2.
A further series addresses DNA gyrase subunit B (Mycobacterium smegmatis, UniProt P0C559). Put plainly: Inhibition of Mycobacterium smegmatis DNA gyrase-B ATPase activity. The arrangement: species or system Mycolicibacterium smegmatis.
The target in series [6] is DNA gyrase subunit A/DNA gyrase subunit B (Mycobacterium tuberculosis (strain ATCC 25618 / H37Rv), UniProt P9WG45+P9WG47). Put plainly: Inhibition of Mycobacterium tuberculosis H37Rv DNA gyrase holoenzyme-mediated supercoiling of pBR322 DNA after 90 mins by agarose gel electrophoresis.
DNA gyrase subunit A/DNA gyrase subunit B, sequence (P9WG45 whole entry): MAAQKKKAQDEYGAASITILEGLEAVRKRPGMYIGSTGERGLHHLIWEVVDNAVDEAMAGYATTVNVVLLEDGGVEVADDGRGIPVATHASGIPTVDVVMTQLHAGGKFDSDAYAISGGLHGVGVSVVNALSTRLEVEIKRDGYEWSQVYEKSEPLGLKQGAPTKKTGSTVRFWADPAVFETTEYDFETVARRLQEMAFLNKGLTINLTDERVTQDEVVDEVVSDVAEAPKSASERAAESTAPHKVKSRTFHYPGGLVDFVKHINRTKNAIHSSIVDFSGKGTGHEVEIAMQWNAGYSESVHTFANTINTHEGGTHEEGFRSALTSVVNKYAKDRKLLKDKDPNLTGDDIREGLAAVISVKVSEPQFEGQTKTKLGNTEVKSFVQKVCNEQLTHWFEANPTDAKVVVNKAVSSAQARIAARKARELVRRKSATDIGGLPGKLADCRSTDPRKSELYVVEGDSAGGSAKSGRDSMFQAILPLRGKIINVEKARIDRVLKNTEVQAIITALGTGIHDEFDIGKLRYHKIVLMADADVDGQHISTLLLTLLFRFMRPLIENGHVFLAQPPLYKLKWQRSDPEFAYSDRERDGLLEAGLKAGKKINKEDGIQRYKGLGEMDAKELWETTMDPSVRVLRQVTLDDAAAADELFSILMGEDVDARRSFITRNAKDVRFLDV
DNA gyrase subunit A/DNA gyrase subunit B, sequence (P9WG47 whole entry): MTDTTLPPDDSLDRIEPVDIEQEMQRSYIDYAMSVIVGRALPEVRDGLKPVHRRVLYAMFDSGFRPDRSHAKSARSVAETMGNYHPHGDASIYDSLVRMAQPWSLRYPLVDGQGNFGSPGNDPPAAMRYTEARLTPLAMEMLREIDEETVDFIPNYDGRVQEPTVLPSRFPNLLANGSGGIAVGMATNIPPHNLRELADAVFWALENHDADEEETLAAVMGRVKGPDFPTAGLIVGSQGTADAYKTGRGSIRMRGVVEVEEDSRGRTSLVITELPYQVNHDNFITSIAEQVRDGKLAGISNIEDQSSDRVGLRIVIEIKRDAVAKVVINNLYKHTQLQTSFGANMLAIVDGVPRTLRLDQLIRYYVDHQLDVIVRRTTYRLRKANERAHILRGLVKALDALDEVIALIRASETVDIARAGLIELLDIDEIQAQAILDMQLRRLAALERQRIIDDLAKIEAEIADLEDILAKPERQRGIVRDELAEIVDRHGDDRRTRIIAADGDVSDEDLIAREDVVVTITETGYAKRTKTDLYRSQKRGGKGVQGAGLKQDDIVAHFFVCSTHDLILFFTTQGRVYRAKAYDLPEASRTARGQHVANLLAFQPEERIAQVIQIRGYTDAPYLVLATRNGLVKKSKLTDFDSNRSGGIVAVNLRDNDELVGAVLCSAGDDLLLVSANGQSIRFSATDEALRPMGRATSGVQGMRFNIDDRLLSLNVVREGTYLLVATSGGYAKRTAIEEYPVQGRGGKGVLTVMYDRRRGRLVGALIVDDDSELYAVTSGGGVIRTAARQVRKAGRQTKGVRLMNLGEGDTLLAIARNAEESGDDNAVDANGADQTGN
For series [7], the system named is Mycobacterium tuberculosis. Kind of series: Antimycobacterial activity against Mycobacterium tuberculosis infected in aminobenzotriazole-pretreated BALB/c mouse acute tuberculosis model assessed as reduction in bacterial burden at 20 mg/kg, po bid for 20 days. It is filed as functional, organism-based. The arrangement: dose 20 mg/kg. The procedure, abridged:
(§1)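 Aerosol-infected BALB/c mice in BSL3, three per group. Treatment began 3 days (acute) or 4 weeks (chronic) after infection. ABT 100 mg/kg po in water was given 2 h before oral gavage of compound in 5% dextrose (pH 4−5 with acetic acid), 10 mL/kg, twice daily at 8 h intervals. Courses were 20 days (7 days/week) or 8 weeks (6 days/week). Lung homogenates were plated on 7H11 for cfu.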

A short description of series [8]: Clearance in rat at 40 mg/kg, po and 5 mg/kg, iv by LC-MS/MS analysis. It is filed as ADME, organism-based. The following applies: in vivo. The procedure, abridged: (§2)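 Rats were dosed with the 5% dextrose (pH 4−5) formulation, 5 mg/kg iv and 40 mg/kg po. Plasma was precipitated with acetonitrile and analysed by LC−MS/MS with a carbamazepine internal standard. Parameters were derived by noncompartmental analysis.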

Series [9] in a line: Oral bioavailability in rat at 40 mg/kg by LC-MS/MS analysis. The following applies: in vivo. The series is classed as ADME, organism-based. The gist of the method:
as §2

Series [10] has as its system Mycobacterium tuberculosis. Put plainly: Bactericidal activity against Mycobacterium tuberculosis H37Rv after 10 days by time kill assay. It is filed as functional, organism-based. The procedure, abridged: (§3)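 Time-kill in 7H9 broth with 0.2% glycerol, 0.05% Tween 80 and 10% ADC. Serial 2-fold dilutions were added to ~3 × 10^7 cfu/mL H37Rv at 37 °C. Aliquots were plated on 7H11 at days 0, 3, 7 and 10, and plates were incubated up to 28 days at 37 °C, 5% CO2, humidified. Results are given as log10 cfu per concentration.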

Series [11] is described as follows: Fraction unbound in aminobenzotriazole-pretreated BALB/c mouse plasma infected with Mycobacterium tuberculosis by LC-MS/MS analysis. The series is classed as ADME, cell-free.
The subject of series [12] is Mycobacterium tuberculosis. Kind of series: Bactericidal activity against Mycobacterium tuberculosis H37Rv at 0.01 to 2 ug/ml by time kill assay. The series is classed as functional, organism-based. The settings on record: TDE = time-dependent effect. The procedure, abridged: as §3
Series [13] can be described thus: Ratio of fAUC in aminobenzotriazole-pretreated Mycobacterium tuberculosis infected BALB/c mouse at 80 mg/kg, po to MIC for wild-type Mycobacterium tuberculosis H37Rv ATCC 27294. The gist of the method: (§4)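 PK was measured in infected, ABT-pretreated mice during efficacy dosing (oral, 5% dextrose pH 4−5) on day 18 or 19. Saphenous blood was taken at 5, 15 and 30 min and 1, 2, 4 and 6 h. Plasma was precipitated with acetonitrile and analysed by LC−MS/MS. AUC came from noncompartmental analysis; free AUC/MIC and %free T>MIC used the unbound fraction and MIC.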

Series [14] has as its system Mycobacterium tuberculosis. Put plainly: Bactericidal activity against Mycobacterium tuberculosis infected in human THP1 cells at 1 ug/ml for 7 days. The series is classed as functional, THP-1. The procedure, abridged: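 Adherent THP-1 macrophages infected with Mtb were exposed to compound at 1 μg/mL for 7 days at 37 °C. Kill was expressed as log reduction versus the untreated control.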

Series [15] has as its system Mycobacterium tuberculosis. Kind of series: Antimycobacterial activity against Mycobacterium tuberculosis infected in aminobenzotriazole-pretreated BALB/c mouse acute tuberculosis model assessed as reduction in bacterial burden at 80 to 160 mg/kg, po bid for 20 days. The series is classed as functional, organism-based. The gist of the method:
as §1

The subject of series [16] is Mus musculus. Put plainly: fT>MIC in BALB/c mouse infected with Mycobacterium tuberculosis at 80 mg/kg, po. The procedure, abridged: as §4
For series [17], the system named is Mycobacterium tuberculosis. Kind of series: Bactericidal activity against Mycobacterium tuberculosis H37Rv assessed as reduction in log10CFU at 0.01 to 2 ug/ml after 10 days by time kill assay. The series is classed as functional. The gist of the method:
as §3

The test system of series [18] is Mycobacterium tuberculosis. Put plainly: Antimycobacterial activity against Mycobacterium tuberculosis infected in aminobenzotriazole-pretreated BALB/c mouse acute tuberculosis model assessed as reduction in log10CFU at 160 mg/kg, po bid for 20 days. The series is classed as functional. The gist of the method: as §1
Series [19] relates to Mus musculus. Put plainly: fT>MIC in BALB/c mouse infected with Mycobacterium tuberculosis at 160 mg/kg, po. The procedure, abridged: as §4
Series [20] concerns Mycobacterium tuberculosis. Kind of series: Antimycobacterial activity against Mycobacterium tuberculosis infected in aminobenzotriazole-pretreated BALB/c mouse chronic tuberculosis model assessed as reduction in log10CFU at 240 mg/kg, po bid for 20 days. The series is classed as functional, organism-based. The arrangement: dose 240 mg/kg. The gist of the method:
as §1

In series [21] the target is T1, DNA gyrase subunit A/DNA gyrase subunit B (Mycobacterium tuberculosis (strain ATCC 25618 / H37Rv)) (UniProt P9WG45+P9WG47). Kind of series: Inhibition of Mycobacterium tuberculosis H37Rv DNA gyrase holoenzyme using pBR322 DNA as substrate assessed as single stranded nicked DNA level at 0.02 to 11 uM after 60 mins by cleavable complex assay relative to control. The arrangement: scale not given: the % may be the effect or the level left. The gist of the method: (§5)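 Reactions were started with DNA and run 60 min at 37 °C, then stopped with proteinase K/SDS for 1 h at 37 °C. Products were resolved on 0.8% agarose with ethidium for 16 h at 1 V/cm, and nicked, linear and supercoiled forms were quantified.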

The test system of series [22] is Mus musculus. Put plainly: fT>MIC in BALB/c mouse infected with Mycobacterium tuberculosis at 20 mg/kg, po. The gist of the method:
as §4

The nature of series [23]: Ratio of fAUC in aminobenzotriazole-pretreated Mycobacterium tuberculosis infected BALB/c mouse at 20 mg/kg, po to MIC for wild-type Mycobacterium tuberculosis H37Rv ATCC 27294. The procedure, abridged: as §4
Series [24] addresses Voltage-gated inwardly rectifying potassium channel KCNH2 (Homo sapiens, UniProt Q12809). Put plainly: Inhibition of human ERG by patch clamp electrophysiological analysis.
Series [25] has as its system Mycobacterium tuberculosis. Put plainly: Antimycobacterial activity against Mycobacterium tuberculosis infected in aminobenzotriazole-pretreated BALB/c mouse chronic tuberculosis model assessed as reduction in log10CFU at 40 to 80 mg/kg, po bid for 8 weeks. It is filed as functional, organism-based. The gist of the method: as §1
Series [26] deals with T1, DNA gyrase subunit A/DNA gyrase subunit B (Mycobacterium tuberculosis (strain ATCC 25618 / H37Rv)). Kind of series: Inhibition of Mycobacterium tuberculosis H37Rv DNA gyrase holoenzyme using pBR322 DNA as substrate assessed as intact DNA level at 0.02 to 11 uM after 60 mins by cleavable complex assay relative to control. The arrangement: scale not given: the % may be the effect or the level left. The procedure, abridged:
as §5

Series [27] has the same target. Kind of series: Inhibition of Mycobacterium tuberculosis H37Rv DNA gyrase holoenzyme using pBR322 DNA as substrate assessed as increase in single-strand cleaved plasmid DNA level after 60 mins by cleavable complex assay relative to control. The gist of the method: as §5
Series [28] has as its system Mycobacterium tuberculosis. Put plainly: Antimycobacterial activity against Mycobacterium tuberculosis infected in aminobenzotriazole-pretreated BALB/c mouse chronic tuberculosis model assessed as reduction in log10CFU at 40 to 80 mg/kg, po bid for 20 days. The series is classed as functional. The settings on record: dose mg/kg 40-80. The procedure, abridged:
as §1

Molecules are shown by their SMILES. Converted amounts (≈) assume the structure as drawn. The source made the active and inactive calls. No cut-off for these calls is given here.

DNA gyrase subunit B, sequence (P0C559 whole entry): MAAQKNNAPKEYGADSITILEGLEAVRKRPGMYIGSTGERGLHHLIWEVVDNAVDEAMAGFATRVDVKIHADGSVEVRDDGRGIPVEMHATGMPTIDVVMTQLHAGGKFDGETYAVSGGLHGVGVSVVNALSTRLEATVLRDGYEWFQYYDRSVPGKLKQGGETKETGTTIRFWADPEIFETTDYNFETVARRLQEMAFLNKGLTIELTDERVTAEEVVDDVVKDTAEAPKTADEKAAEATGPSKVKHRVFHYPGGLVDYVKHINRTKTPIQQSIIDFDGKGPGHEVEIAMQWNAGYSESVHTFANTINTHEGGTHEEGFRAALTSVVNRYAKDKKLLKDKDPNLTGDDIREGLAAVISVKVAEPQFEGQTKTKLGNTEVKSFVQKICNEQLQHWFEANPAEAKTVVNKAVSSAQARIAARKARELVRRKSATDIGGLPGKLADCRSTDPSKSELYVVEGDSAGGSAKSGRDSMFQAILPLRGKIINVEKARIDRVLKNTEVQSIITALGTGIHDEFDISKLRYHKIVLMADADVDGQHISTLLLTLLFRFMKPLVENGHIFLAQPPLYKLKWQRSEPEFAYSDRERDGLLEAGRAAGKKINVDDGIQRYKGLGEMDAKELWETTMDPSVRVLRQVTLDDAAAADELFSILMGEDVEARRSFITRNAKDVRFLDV
Voltage-gated inwardly rectifying potassium channel KCNH2, sequence (Q12809 whole entry): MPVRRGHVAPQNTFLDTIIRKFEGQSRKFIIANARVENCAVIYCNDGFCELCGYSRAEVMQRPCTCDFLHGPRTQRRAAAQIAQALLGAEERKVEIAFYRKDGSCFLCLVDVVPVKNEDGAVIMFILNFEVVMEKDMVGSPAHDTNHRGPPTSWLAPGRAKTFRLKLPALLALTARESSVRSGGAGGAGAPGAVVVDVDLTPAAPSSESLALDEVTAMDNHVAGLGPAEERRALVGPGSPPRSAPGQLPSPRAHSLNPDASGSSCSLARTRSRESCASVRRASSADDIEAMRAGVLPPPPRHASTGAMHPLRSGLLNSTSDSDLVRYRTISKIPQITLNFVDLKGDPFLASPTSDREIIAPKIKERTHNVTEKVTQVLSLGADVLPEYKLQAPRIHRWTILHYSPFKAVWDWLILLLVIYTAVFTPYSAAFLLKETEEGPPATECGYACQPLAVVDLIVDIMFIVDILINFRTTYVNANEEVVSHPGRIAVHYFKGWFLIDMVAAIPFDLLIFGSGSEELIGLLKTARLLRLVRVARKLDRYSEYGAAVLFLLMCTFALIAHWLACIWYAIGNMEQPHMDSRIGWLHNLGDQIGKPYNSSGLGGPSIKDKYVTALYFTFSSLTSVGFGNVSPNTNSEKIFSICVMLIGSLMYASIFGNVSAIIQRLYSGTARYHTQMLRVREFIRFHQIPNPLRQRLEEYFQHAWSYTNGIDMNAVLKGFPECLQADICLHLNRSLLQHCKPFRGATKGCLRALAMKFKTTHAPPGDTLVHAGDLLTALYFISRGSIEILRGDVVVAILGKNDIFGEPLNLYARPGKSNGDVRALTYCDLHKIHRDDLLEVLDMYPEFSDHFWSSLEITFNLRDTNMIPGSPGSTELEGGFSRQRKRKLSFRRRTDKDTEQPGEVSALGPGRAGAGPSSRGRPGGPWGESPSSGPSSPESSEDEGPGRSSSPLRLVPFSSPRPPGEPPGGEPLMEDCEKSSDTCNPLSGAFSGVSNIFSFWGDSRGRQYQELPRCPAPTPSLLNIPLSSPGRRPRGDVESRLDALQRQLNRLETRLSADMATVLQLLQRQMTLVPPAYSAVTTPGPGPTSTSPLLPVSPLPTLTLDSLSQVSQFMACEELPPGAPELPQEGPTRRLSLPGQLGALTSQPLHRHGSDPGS

On to `N#Cc1ccc2ccc(=O)n(CCN3CCC(NCc4ccc5c(n4)NC(=O)CO5)CC3)c2c1`, for which, in [1], the Papp B→A was determined as 12.6 ×10⁻⁶ cm/s. Also, the MIC90 in series [2] was < 0.5 µg/mL. The MIC in series [3] was 0.13 µg/mL (≈ 0.284 µM). Moreover, the logD at 10000 µM in series [4] is 0.4. In addition, the Papp A→B in series [5] is 2 ×10⁻⁶ cm/s. Also, the IC50 is > 100000 nM at DNA gyrase subunit B and 110 nM in series [6]. Besides, the result in series [7] was Active. The clearance in [8] was determined as 187 mL/min/kg. Further, the bioavailability in [9] was 11%.
For `O=C1COc2ccc(CN[C@@H]3CCN(CCn4c(=O)ccc5ncc(F)cc54)C[C@@H]3F)nc2N1`, the Activity result in series [10] is “Dose-dependent effect”; in [12], “tde”. For the same molecule, the Papp B→A in series [1] turned out to be 11.2 ×10⁻⁶ cm/s. The fraction unbound in [11] came out at 0.32. The fAUC/MIC in [13] stood at 129. This molecule also yielded an MIC in series [3] of 0.13 µg/mL (≈ 0.276 µM). Also, the LCK in series [14] is listed as 1.3. This molecule had a logD at 10000 µM in series [4] of 0.47. Also, in series [5], the Papp A→B came to 7.6 ×10⁻⁶ cm/s. Also, the outcome in [15] was Active. In [6], this molecule showed a half-maximal inhibitory concentration (IC50) of 350 nM. The “fT>MIC” value with Mus musculus [16] came to 70%. The clearance in series [8] is 87 mL/min/kg. This molecule also returned a bioavailability in series [9] of 87%. Further, the log10cfu in series [17] is reported as >3; in [18], 1.2.
Consider `COc1cnc2ccc(=O)n(CCN3CC[C@H](NCc4ccc5c(n4)NC(=O)CO5)[C@H](F)C3)c2c1`, for which, in series [1], the apparent permeability from basolateral to apical (Papp B→A) stood at 12.7 ×10⁻⁶ cm/s. Further, the “fT>MIC” value in the series on Mus musculus [19] was 83%. Besides, the fraction unbound in series [11] came out at 0.48. Besides, the minimum inhibitory concentration (MIC) in series [3] was found to be 0.06 µg/mL (≈ 0.124 µM). The LCK in [14] was found to be 1.3. In series [4], this molecule gave a logD at 10000 µM of 0.82. Also, the Papp A→B in series [5] worked out at 3.4 ×10⁻⁶ cm/s. Besides, the outcome in series [15] and in series [20] was Active. In series [6], this molecule came in with an IC50 of 170 nM.
On to `COc1cnc2ccc(=O)n(CCN3CCC(NCc4cnc(C)c(C#N)c4)CC3)c2c1`, for which the Activity in series [21] came out at 70%; in series [26], 10%. Further, the “fT>MIC” value in the series with Mus musculus [22] worked out at 58%. In series [1], the apparent permeability from basolateral to apical (Papp B→A) amounted to 8.3 ×10⁻⁶ cm/s. The unbound share (fraction unbound) in [11] was determined as 0.23. The fAUC/MIC in series [23] turned out to be 54. Further, the MIC in series [3] came to 0.06 µg/mL (≈ 0.139 µM). The results for the IC50 in series [24] and in series [6] were 50600 nM and 140 nM, respectively. The outcome in series [25] was Active. For the same molecule, in [4], the logD at 10000 µM was 1.07. Further, the Papp A→B in [5] is 10.5 ×10⁻⁶ cm/s. In addition, the clearance in [8] was determined as 32 mL/min/kg. Also, the bioavailability in [9] is > 100%. Further, in [27], the inhibition result was “Dose-dependent effect”. Besides, the log10cfu in [28] is recorded as 0.5.

The values are drawn from ChEMBL document CHEMBL3286091, “Novel N-linked aminopiperidine-based gyrase inhibitors with improved hERG and in vivo efficacy against Mycobacterium tuberculosis” (J Med Chem, 2014).
